The target in data set [1] is T1, Glutamate carboxypeptidase 2 (Homo sapiens, UniProt Q04609). Nature of the data set: Binding affinity to PSMA in human LNCaP cells after 45 mins in presence of 68Ga-labeled PSMA-10 by gamma counting assay. Type of data set: cell-based.
Target sequence in this assay (Q04609 whole entry): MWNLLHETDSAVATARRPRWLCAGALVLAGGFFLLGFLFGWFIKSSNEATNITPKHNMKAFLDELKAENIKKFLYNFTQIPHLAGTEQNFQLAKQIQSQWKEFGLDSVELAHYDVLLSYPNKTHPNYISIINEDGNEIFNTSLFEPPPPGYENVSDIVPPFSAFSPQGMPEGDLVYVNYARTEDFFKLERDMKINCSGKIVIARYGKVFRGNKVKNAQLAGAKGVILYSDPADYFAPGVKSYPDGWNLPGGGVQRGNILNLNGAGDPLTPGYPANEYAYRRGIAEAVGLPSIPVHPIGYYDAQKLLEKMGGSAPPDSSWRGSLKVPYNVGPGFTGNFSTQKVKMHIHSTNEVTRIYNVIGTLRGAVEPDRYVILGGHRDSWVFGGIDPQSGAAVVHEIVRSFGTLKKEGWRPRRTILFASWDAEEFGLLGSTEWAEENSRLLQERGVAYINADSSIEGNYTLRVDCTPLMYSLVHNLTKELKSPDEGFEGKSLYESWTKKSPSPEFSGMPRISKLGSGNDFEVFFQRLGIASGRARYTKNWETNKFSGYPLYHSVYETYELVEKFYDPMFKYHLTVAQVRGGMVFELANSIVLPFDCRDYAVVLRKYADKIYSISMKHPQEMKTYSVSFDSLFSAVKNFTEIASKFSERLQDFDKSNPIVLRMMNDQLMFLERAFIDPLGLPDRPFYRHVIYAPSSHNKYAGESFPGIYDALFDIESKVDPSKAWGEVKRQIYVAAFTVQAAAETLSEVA
Data set [2] can be described thus: Retention time of the compound by HPLC. In kind it is physicochemical.
The nature of data set [3]: Distribution coefficient, logD of the compound at pH 7.4 in n-octanol/0.1 M HEPES by shake flask method. Type of data set: physicochemical. Summed up:
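Radiolabelled compound shaken to equilibrium in n-octanol / 0.1 M HEPES pH 7.4. Aliquots of both phases gamma-counted and logD calculated from the phase ratio. Mean ± SD.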

Data set [4] concerns the target T1, Glutamate carboxypeptidase 2. Nature of the data set: Inhibition of PSMA in human LNCaP cells assessed as cell surface binding per 10^6 cells using 177Lu-labeled compound after 45 mins by gamma counting analysis. In kind it is cell-based. Summed up:
(§1)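 LNCaP cells (10^5/well) seeded on poly-L-lysine 24 h before. Incubated 45 min at 37 °C with 32 nM 177Lu-labelled compound (25 GBq/µmol) in Opti-MEM, with or without 500 µM 2-PMPA as blocker. Four ice-cold PBS washes, surface fraction stripped with 50 mM glycine pH 2.8, internalized fraction released by 0.3 M NaOH lysis. Both fractions gamma-counted, specific values given as %IA/10^6 cells. Triplicate.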
Target sequence in this assay (Q04609 whole entry, looked up): as the sequence (Q04609 whole entry) above

The target is the same in data set [5]. Nature of the data set: Inhibition of PSMA in human LNCaP cells assessed as specific internalization per 10^6 cells using 177Lu-labeled compound after 45 mins by gamma counting analysis. Type of data set: cell-based. In outline:
as §1
Target sequence in this assay (Q04609 whole entry, looked up): as the sequence (Q04609 whole entry) above

Data set [6] is described as follows: Drug uptake in iv dosed BALB/c athymic nude mouse tumor xenografted with human LNCaP cells treated with 68Ga-labeled compound measured after 1 hr by microPET imaging analysis. In kind it is ADME, organism-based. Conditions: in vivo; call rule not given here. In outline:
(§2)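 Male BALB/c nu/nu mice, 6–8 weeks old, with subcutaneous LNCaP xenografts (6 × 10^6 cells in 50% Matrigel, right trunk) of about 1 cm. Tail-vein injection of 68Ga-labelled compound (~30 MBq, 0.5 nmol) under sevoflurane. Dynamic µPET: 60 min emission scan, then 100–120 min scan. SUVmean for tumor, muscle and kidney at 1 h; tumor/muscle ratio. One animal per compound.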
In general terms: In xenograft studies the graft and the host belong to different species.

Data set [7] can be described thus: Drug uptake in iv dosed BALB/c athymic nude mouse muscle xenografted with human LNCaP cells treated with 68Ga-labeled compound measured after 1 hr by microPET imaging analysis. Type of data set: ADME, organism-based. The conditions noted are these: in vivo. In outline:
as §2

A short description of data set [8]: Drug uptake in iv dosed BALB/c athymic nude mouse kidney xenografted with human LNCaP cells treated with 68Ga-labeled compound measured after 1 hr by microPET imaging analysis. In kind it is ADME, organism-based. The conditions noted are these: in vivo. Summed up: as §2
The nature of data set [9]: Ratio of drug uptake in tumor to muscle in iv dosed BALB/c athymic nude mouse xenografted with human LNCaP cells treated with 68Ga-labeled compound measured after 1 hr by microPET imaging analysis. Type of data set: ADME, organism-based. The conditions noted are these: in vivo. In outline:
as §2

Data set [10] is described as follows: Binding affinity to human serum protein after 1 hr by gel filtration method. In kind it is ADME. A general note: Size exclusion chromatography separates by hydrodynamic size, large species first.
Data set [11] can be described thus: Drug uptake in iv dosed BALB/c athymic nude mouse tumor xenografted with human LNCaP cells treated with 68Ga-labeled compound measured upto 120 mins by microPET imaging analysis. Type of data set: ADME, organism-based. Conditions: in vivo, 2 h. In outline:
as §2

The term Ki denotes a measure of affinity in units of concentration, obtained from inhibition or displacement. What is called logD is the decadic logarithm of the distribution of all forms, ionised or not, between an organic phase and buffer at a given pH. The low end stands for lower lipophilicity, the high end for higher lipophilicity.

With `O=C(O)CC[C@H](NC(=O)N[C@@H](CCCCNC(=O)[C@H](Cc1ccc2ccccc2c1)NC(=O)c1ccc(CNC(=O)CN2CCN(CC(=O)O)CCN(CC(=O)O)CCN(CC(=O)O)CC2)cc1)C(=O)O)C(=O)O`, the Ki in [1] is 1.81 nM. This compound also displayed a Retention_time in [2] of 2.32 min. This compound also registered a pH-dependent lipophilicity (logD) in [3] of -2.1. In addition, the specific cell surface binding (% of applied activity per 10^6 cells) in data set [4] was determined as 16.8%. Besides, the specific internalization (% of added activity per 10^6 cells) in data set [5] came to 7.17%. In addition, the SUV is 0.52 in data set [6], 0.1 in [7] and 3.63 in [8]. For the same compound, in data set [9], the Ratio is given as 5.2. In addition, in [10], the PB result is “Not Active”. For the same compound, the Drug uptake result in data set [11] is recorded as “Active”.

As for `O=C(O)CC[C@H](NC(=O)N[C@@H](CCCCNC(=O)[C@H](Cc1ccc2ccccc2c1)NC(=O)[C@H]1CC[C@H](CNC(=O)CN2CCN(CC(=O)O)CCN(CC(=O)O)CCN(CC(=O)O)CC2)CC1)C(=O)O)C(=O)O` [VIPIVOTIDE TETRAXETAN], the Retention_time in data set [2] is on record as 2.63 min. Also, the logD in data set [3] is -2. For the same compound, the specific cell surface binding (% of applied activity per 10^6 cells) in data set [4] is 11.4%. For the same compound, the specific internalization (% of added activity per 10^6 cells) in [5] was 16.2%. Besides, the SUV came to 0.59 in data set [6], 0.07 in [7] and 2.87 in data set [8]. For the same compound, the PB result in [10] is on record as “Not Active”. The Drug uptake entry in [11] was “Active”.

Regarding `O=C(O)CC[C@H](NC(=O)N[C@@H](CCCCNC(=O)CCCCCNC(=O)c1ccc(CNC(=O)CN2CCN(CC(=O)O)CCN(CC(=O)O)CCN(CC(=O)O)CC2)cc1)C(=O)O)C(=O)O`, in [1], the Ki turned out to be 15.3 nM. The Retention_time in data set [2] was 1.74 min. The compound also returned a logD in data set [3] of -1.92. In [4], the specific cell surface binding (% of applied activity per 10^6 cells) is 17.7%. Further, the specific internalization (% of added activity per 10^6 cells) in data set [5] amounted to 2.11%. In addition, the SUV is on record as 0.3 in [6], 0.08 in [7] and 4.7 in [8]. Besides, the Ratio in data set [9] stood at 3.8. Further, in [10], the PB result is listed as “Not Active”. Further, the Drug uptake entry in data set [11] is listed as “Not Active”.

Consider `O=C(O)CC[C@H](NC(=O)N[C@@H](CCCCNC(=O)[C@H](Cc1cccc2ccccc12)NC(=O)[C@H]1CC[C@H](CNC(=O)CN2CCN(CC(=O)O)CCN(CC(=O)O)CCN(CC(=O)O)CC2)CC1)C(=O)O)C(=O)O`, for which, in [1], the inhibition constant (Ki) was determined as 12.8 nM. Besides, the Retention_time in data set [2] was 2.59 min. The same compound had a logD in data set [3] of -1.95. Also, the specific cell surface binding (% of applied activity per 10^6 cells) in data set [4] was 6.58%. In addition, in data set [5], the specific internalization (% of added activity per 10^6 cells) came out at 0.9%. Moreover, the SUV was 0.29 in data set [6], 0.08 in [7] and 2.15 in [8]. For the same compound, in data set [9], the Ratio is 3.6. Moreover, the Drug uptake result in data set [11] was “Not Active”.

`O=C(O)CC[C@H](NC(=O)N[C@@H](CCCCNC(=O)[C@H](Cc1ccc(-c2ccccc2)cc1)NC(=O)CN1CCN(CC(=O)O)CCN(CC(=O)O)CCN(CC(=O)O)CC1)C(=O)O)C(=O)O`: the Ki in data set [1] was found to be 0.5 nM. In [2], this compound came in with a Retention_time of 2.59 min. The compound further gave a logD in data set [3] of -1.98. The specific cell surface binding (% of applied activity per 10^6 cells) in data set [4] was 4.93%. In data set [5], the specific internalization (% of added activity per 10^6 cells) is 2.22%. For the same compound, the SUV worked out at 0.63 in data set [6], 0.23 in [7] and 6.57 in data set [8]. Also, the Ratio in data set [9] was determined as 2.7. In addition, in data set [11], the Drug uptake entry is reported as “Active”.

As to `O=C(O)CC[C@H](NC(=O)N[C@@H](CCCCNC(=O)[C@H]1CC[C@H](CNC(=O)[C@H]2CC[C@H](CNC(=O)CN3CCN(CC(=O)O)CCN(CC(=O)O)CCN(CC(=O)O)CC3)CC2)CC1)C(=O)O)C(=O)O`, the inhibition constant (Ki) in data set [1] amounted to 21 nM. The compound also registered a Retention_time in data set [2] of 2.08 min. This compound also returned a logD in data set [3] of -1.12. In data set [4], the specific cell surface binding (% of applied activity per 10^6 cells) was found to be 3.88%. For the same compound, in [5], the specific internalization (% of added activity per 10^6 cells) amounted to 1.43%. Besides, the SUV in data set [6] came to 0.3; in data set [7] it was 0.13; in data set [8] it was 4.29. Further, in data set [9], the Ratio came to 2.3. In addition, the PB result in data set [10] is “Not Active”. In addition, in [11], the Drug uptake result was “Not Active”.

On to `O=C(O)CC[C@H](NC(=O)N[C@@H](CCCCNC(=O)[C@H]1CC[C@H](CNC(=O)c2ccc(CNC(=O)CN3CCN(CC(=O)O)CCN(CC(=O)O)CCN(CC(=O)O)CC3)cc2)CC1)C(=O)O)C(=O)O`, for which the Ki in data set [1] turned out to be 24.7 nM. Also, the Retention_time in data set [2] is listed as 2.07 min. The compound further came in with a logD in [3] of -1.43. Also, the specific cell surface binding (% of applied activity per 10^6 cells) in data set [4] came out at 4.49%. Moreover, the specific internalization (% of added activity per 10^6 cells) in data set [5] turned out to be 2.7%. For the same compound, the SUV in data set [6] worked out at 0.54; in data set [7] it was 0.14; in data set [8], 8.1. The Ratio in data set [9] stood at 3.9. The PB result in [10] is listed as “Not Active”. Also, in data set [11], the Drug uptake result is “Not Active”.

In the case of `O=C(O)CC[C@H](NC(=O)N[C@@H](CCCCNC(=O)c1ccc(CNC(=O)c2ccc(CNC(=O)c3ccc(CNC(=O)CN4CCN(CC(=O)O)CCN(CC(=O)O)CCN(CC(=O)O)CC4)cc3)cc2)cc1)C(=O)O)C(=O)O`, the Ki in data set [1] stood at 0.53 nM. Besides, the Retention_time in data set [2] came to 1.95 min. Also, the logD in data set [3] is -2.06. The specific cell surface binding (% of applied activity per 10^6 cells) in [4] amounted to 21.4%. Further, the specific internalization (% of added activity per 10^6 cells) in data set [5] worked out at 12.5%. Also, the values for the SUV in [6], in data set [7] and in data set [8] were 0.58, 0.11 and 4.16, respectively. The Ratio in [9] stood at 5.4. The PB result in data set [10] is “Not Active”. In addition, the Drug uptake entry in data set [11] is on record as “Active”.

The values are drawn from ChEMBL document CHEMBL5252516, “Linker Modification Strategies To Control the Prostate-Specific Membrane Antigen (PSMA)-Targeting and Pharmacokinetic Properties of DOTA-Conjugated PSMA Inhibitors” (J Med Chem, 2016).
